# ABCG2 inh – human ABCG2 inhibition, ABCB1 as counter-screen. IgMXP3 cells, JC-1 efflux, flow cytometry. inhibition, % at 6.6 µM. actives 0.1% (n = 190,000). AID 1325;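 active = inhibition above 80%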;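 also: 0% = DMSO and 100% = nicardipine control wells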
#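 Times: 10 min at 25 °C | Test system: Two drug-resistant human cell lines, ABCG2 and ABCB1 | Quantity: 3 million cells/mL final, two lines in 1:1 ratio | Signal: Flow cytometry, 530 nm JC-1 signal | Dosing: Compound at 6.6 µM | Controls: Nicardipine and DMSO wells | Reagent: JC-1 as fluorescent efflux pump substrate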
# PGE2 EP2 inh – EP2 receptor (human) inhibition | P43116 | C6 glioma cells expressing human EP2, cAMP TR-FRET; cells stimulated with saturating PGE2 | inhibition, % at 25 µM | actives 0.52% (n = 260,000) | AID 1422;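 active = percent inhibition above 40 after rounding to a whole number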;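 also: rat C6 glioma host cells with rolipram phosphodiesterase inhibitor present; the protocol text gives 20 µM as final concentration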
# EP2 modulator – EP2 receptor (human) modulation; P43116; EP2-expressing cells, cAMP HTRF FRET, PGE2 co-stimulation; induction, % at 25 µM; actives 0.83% (n = 260,000);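 active = compounds whose cAMP rise, as percent of the full-agonist control response, exceeds 60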;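 also: rat C6 glioma line stably carrying human EP2 under a CMV promoter; the protocol text gives 20 µM as final concentration; 100% = response of wells given 1 µM PGE2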
# ABCB1 inh – blocks JC-1 efflux by human ABCB1 transporter; inhibition, % at 6.6 µM; CCRF-Adr cells, flow cytometry; AID 1326; actives 0.067% (n = 190,000); in the data active = inhibition above about 40%;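 also: 0% = vehicle and 100% = reference inhibitor; higher value means more JC-1 retained so stronger ABCB1 efflux block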
# Target sequence (P08183 whole entry, looked up): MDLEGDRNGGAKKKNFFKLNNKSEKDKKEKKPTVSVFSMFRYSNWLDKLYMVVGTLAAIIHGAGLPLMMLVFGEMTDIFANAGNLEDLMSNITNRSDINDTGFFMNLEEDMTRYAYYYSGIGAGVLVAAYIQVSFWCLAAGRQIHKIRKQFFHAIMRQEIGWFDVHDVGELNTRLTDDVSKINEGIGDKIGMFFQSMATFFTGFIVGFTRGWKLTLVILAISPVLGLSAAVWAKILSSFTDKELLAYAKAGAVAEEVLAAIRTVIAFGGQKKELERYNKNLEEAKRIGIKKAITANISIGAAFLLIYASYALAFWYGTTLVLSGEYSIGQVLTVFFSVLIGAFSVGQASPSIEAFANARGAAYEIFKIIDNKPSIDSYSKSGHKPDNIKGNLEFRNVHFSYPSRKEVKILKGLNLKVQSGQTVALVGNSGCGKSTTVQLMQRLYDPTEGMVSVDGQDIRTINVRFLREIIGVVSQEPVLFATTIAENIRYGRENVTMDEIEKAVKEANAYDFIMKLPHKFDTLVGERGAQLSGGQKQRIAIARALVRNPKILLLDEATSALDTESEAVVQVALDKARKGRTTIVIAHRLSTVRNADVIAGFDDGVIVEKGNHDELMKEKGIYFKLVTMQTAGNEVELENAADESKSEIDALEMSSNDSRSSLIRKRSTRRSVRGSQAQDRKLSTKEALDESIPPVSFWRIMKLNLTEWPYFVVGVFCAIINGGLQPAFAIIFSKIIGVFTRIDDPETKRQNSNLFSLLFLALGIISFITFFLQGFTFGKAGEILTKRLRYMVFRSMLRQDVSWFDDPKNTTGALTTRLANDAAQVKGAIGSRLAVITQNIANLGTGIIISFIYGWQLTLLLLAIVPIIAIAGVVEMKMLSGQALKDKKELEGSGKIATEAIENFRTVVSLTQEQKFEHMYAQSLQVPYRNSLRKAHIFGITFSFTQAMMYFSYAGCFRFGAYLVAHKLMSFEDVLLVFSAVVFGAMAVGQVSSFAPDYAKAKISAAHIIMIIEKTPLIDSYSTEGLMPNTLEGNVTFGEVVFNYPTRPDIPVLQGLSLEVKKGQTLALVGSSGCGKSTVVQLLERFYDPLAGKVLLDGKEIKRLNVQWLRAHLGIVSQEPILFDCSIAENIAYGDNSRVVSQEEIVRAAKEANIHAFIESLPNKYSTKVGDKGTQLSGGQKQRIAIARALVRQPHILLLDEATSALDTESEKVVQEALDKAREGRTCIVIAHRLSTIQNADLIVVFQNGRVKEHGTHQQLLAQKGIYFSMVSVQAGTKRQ
# RBBP9 inh – blocks human serine hydrolase RBBP9; recombinant RBBP9, FP-Rh probe fluorescence polarization; AID 1515; O75884; actives 0.2% (n = 220,000); inhibition, % at 7.94 µM;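 active = inhibition above the campaign mean of all tested compounds plus 3 SD, cut at about 14% in these data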;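 also: plate controls were DMSO wells with RBBP9 for no effect and wells lacking RBBP9 protein for full effect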
#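 System: RBBP9 protein / Quantity: 2.5 µM RBBP9 dispensing solution, before mixing / Also added: Serine-hydrolase probe FP-Rh, 375 nM pre-mixing / Dosing: 7.94 µM single dose, 0.794% DMSO / Timing: enzyme-compound preincubation 30 min, then probe labeling 45 min, 25 °C / Signal: FP readout at 525/598 nm / Controls: DMSO-treated enzyme wells and wells lacking RBBP9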
# * = called active by the depositor; nt = not tested or not shown; ! = repeats disagree. The list is not random: actives were taken first. Their share in the collection is about 1.5%.
SMILES,ABCG2 inh,PGE2 EP2 inh,EP2 modulator,ABCB1 inh,RBBP9 inh
Cc1cccc2cc(CN(Cc3ccc4c(c3)OCO4)Cc3nnnn3C3CCCCC3)c(=O)[nH]c12,nt,14,68*,nt,nt
O=C(Nc1ccccc1-c1nc2ccccc2s1)c1cccnc1Cl,9,13,63*,1,-8
Cc1ccc(SCC(=O)N2CCOCC2)cc1,8,11,18,1,3
O=C(Nc1ccccc1Cl)C1(c2ccccc2)CC1(Cl)Cl (configuration not stated),-13,4,62*,-3,-4
CCn1c(SCC(=O)N2CCCC(C)C2)nnc1-c1ccco1 (configuration not stated),nt,8,71*,nt,nt
CC(=O)Nc1cccc(NC(=O)CSc2ncc(-c3ccc(Cl)cc3)n2Cc2ccco2)c1,41,41*,-8,2,-7
O=C(Nc1ccccc1)c1sccc1Oc1ccc([N+](=O)[O-])cc1F,21,11,63*,2,5
CCn1c(COc2ccc(Br)cc2)nnc1SCC(=O)Nc1ccc(OC)cc1,nt,10,16,nt,nt
Cc1cccc(N(CC(=O)NC(C)(C)C)C(=O)c2csnn2)c1C,nt,12,12,nt,nt
CCOC(=O)C1=C(O)/C(=C/c2ccc(OCC(=O)O)c(OCC)c2)SC1=Nc1ccccc1,0,5,44,0,-5
COC(=O)C1C(=O)C2=C(CC1C)Nc1ccccc1NC2c1ccccc1Cl (configuration not stated),nt,6,-9,nt,nt
CCc1c(C)sc(NC(=O)c2cccs2)c1C(=O)OC(C)C,54,27,46,3,-2
COc1cc2cc(C)c3nnc(SCC(=O)N4CCOCC4)n3c2cc1OC,nt,12,13,nt,nt
CCn1c2cc(C)oc2c2cnn(Cc3ccccc3C(F)(F)F)c(=O)c21,nt,nt,81*,nt,nt
O=[N+]([O-])c1ccc2ncccc2c1CCc1c([N+](=O)[O-])ccc2ncccc12,nt,53*,4,nt,nt
CCN1CCN(c2ccc(NC(=O)c3ccccc3F)cc2)CC1,nt,59*,-41,nt,nt
CCOC(=O)c1ccccc1NC(=O)Cc1ccccc1OC,3,0,62*,0,4
COC1=CC(=O)C=C(OC)C1=O,nt,75*,-24,nt,nt
c1ccc([C@H](c2cccc3c2ccc2ccccc23)[C@H](c2ccccc2)c2cccc3c2ccc2ccccc23)cc1,nt,41*,8,nt,nt
CC(=O)Nc1ccc(Sc2ncnc3scc(-c4ccccc4)c23)cc1,0,4,26,0,-10
CCN(CC(=O)NC(C)C)Cc1nc2c(Br)cc(Br)cc2c(=O)[nH]1,nt,13,65*,nt,-12
COc1cc2c3cc1Oc1c(OC)c(OC)cc4c1[C@@H](Cc1ccc(O)c(c1)Oc1ccc(cc1)C[C@@H]3N(C)CC2)CN(C)C4,nt,48*,1,nt,nt
O=C(O)c1cccc(N=Nc2c(S(=O)(=O)O)ccc3c2C(=O)c2ccccc2C3=O)c1O,nt,46*,-33,nt,nt
COc1ccc(NCc2nnc(SCC(=O)Nc3ccccc3C)n2C)cc1,nt,8,-6,nt,nt
C/C(=N\NC(=O)c1ccc(C)cc1C)c1ccc2c(c1)Nc1ccccc1S2,-8,43*,-75,-4,1
SMILES,ABCG2 inh,PGE2 EP2 inh,EP2 modulator,ABCB1 inh,RBBP9 inh
COC(=O)CSC1=NS(=O)(=O)c2ccccc21,3,114*,-16,0,4
COCC(=O)Nc1sc2c(c1C(=O)OC)C(C(=O)OC)CC2 (configuration not stated),2,3,-7,1,-8
CS(=O)(=O)c1cncnc1C1CCCN(C(=O)C2(c3ccc(F)cc3)CCCC2)C1 (configuration not stated),nt,nt,26,nt,nt
O=C(C1CCCC1)N1CCC[C@@H](Cn2nc(-c3cccs3)ccc2=O)C1,nt,10,-43,nt,nt
Cc1ccc(S(=O)(=O)Nc2ccccc2C(=O)OC(C)C(=O)Nc2ccc3ccccc3c2)cc1[N+](=O)[O-] (configuration not stated),-5,11,-1,0,-14
CC(NC(=O)CN1N=C(C(C)(C)C)Cn2c(cc3ccccc32)C1=O)c1ccccn1 (configuration not stated),nt,5,35,nt,nt
Cc1nn2c(C(F)(F)F)c3c(nc2c1-c1ccccc1)CCC3,3,7,62*,1,-4
CSc1ncc(CN2CCc3c([nH]c4ccccc34)C2c2cccc(C)n2)cn1 (configuration not stated),nt,17,-13,nt,2
N#Cc1c(NC(=O)C(F)(F)F)sc2c3c(=O)c4ccccc4c(=O)c=3oc3ccccc3c12,nt,42*,-6,nt,nt
CN(C)Cc1cc(C(C)(C)C)cc(C(C)(C)C)c1O,nt,11,10,nt,-5
O[C@@H](c1cc(-c2ccccc2)nc2c1ccc1ccccc12)[C@@H]1CCCCN1,nt,84*,-11,nt,nt
CC(C)(C)OC(=O)N1CC=C2C(C#N)=C(N)C(C#N)(C#N)C(c3ccc4c(c3)OCO4)C2C1 (configuration not stated),nt,40*,15,nt,nt
CC1(C)N([O-])c2cc([N+](=O)[O-])ccc2[N+]1=O,nt,87*,-45,nt,3
O=C(c1ccccc1)c1ccccc1N1C(=O)C=CC1=O,nt,45*,-49,nt,-3
O=S1(=O)CCN(c2ccccc2CC(c2c[nH]c3ccccc23)c2c[nH]c3ccccc23)CC1,nt,52*,7,nt,nt
CCOC(=O)C1=NN(c2ccccc2)C2(S1)SC(C(C)=O)=C(C)N2c1ccccc1 (configuration not stated),15,2,63*,4,2
COc1cccc(C2N(c3ccccc3)CCN2c2ccccc2)c1OC,0,3,64*,0,1
O=C(CSc1ccc(-c2nc3ccccc3[nH]2)cn1)Nc1cccc(F)c1,nt,49*,-92,nt,nt
CN(C)c1ncc(S(=O)(=O)c2ccccc2)c(-c2ccc(Cl)cc2Cl)n1,8,nt,65*,1,-12
COc1ccc(C2(NC(=O)c3sc(C)nc3C)CCCCC2)cc1,nt,nt,-54,nt,nt
CC1Oc2ccccc2N(CC(=O)c2ccccc2)C1=O (configuration not stated),5,6,42,1,-8
Nc1c(S(=O)(=O)O)cc(S(=O)(=O)O)c2ccc(N=Nc3ccccc3)c(O)c12,nt,52*,1,nt,nt
c1ccc(CN2CCC3(CC2)SSC2(CCN(Cc4ccccc4)CC2)SS3)cc1,nt,45*,28,nt,nt
Cc1ccc(S(=O)(=O)C/N=C(/NC(=S)N(c2ccccc2)c2ccccc2)c2ccccc2)cc1,1,1,61*,0,-9
CCN1C/C(=C/c2cccc([N+](=O)[O-])c2)C(=O)/C(=C/c2cccc([N+](=O)[O-])c2)C1,15,46*,-56,2,-8
Cc1cc(C)c2nc(SCC(=O)Nc3nc(C)c(C)s3)cc(C)c2c1,nt,19,61*,nt,nt
Cc1cc(C(=O)NN)c2cc(Br)ccc2n1,13,22,5,1,-11
Cc1c(Cl)c(S(N)(=O)=O)cc(S(N)(=O)=O)c1NC(=O)c1ccc(Cl)cc1,nt,45*,36,nt,nt
Cc1nn(CC(=O)N(c2ccccc2)c2ccccc2)c(=O)c2cc3ccsc3n12,nt,nt,17,nt,nt
Cc1cc2cc(CN(Cc3ccco3)Cc3nnnn3C3CCCCC3)c(=O)[nH]c2cc1C,nt,14,44,nt,nt
